According to ChEMBL document CHEMBL3272300, “Mapping the dopamine receptor. 1. Features derived from modifications in ring E of the neuroleptic butaclamol” (J Med Chem, 1979):
Activity calls are given as the source filed them. The rule behind the calls is not given here.

Assays:
Mus musculus = assay: Inhibition of isolation-induced fighting behaviour in ip dosed Swiss albino mouse measured after 30 mins to 3 hrs; type: functional
Procedure, shortened: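 Albino mice (14–16 g) isolated 4–5 weeks; pairs showing maximal fighting in a morning control session were dosed ip and retested at 30 min and 3 h in 5-min observations. All-or-none: effective if no fighting episode; ED50 = dose abolishing fighting in 50% of pairs, by Litchfield–Wilcoxon.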

Rattus norvegicus [1] = assay: Behavioral effect in Sprague-Dawley rat assessed as inhibition of d-amphetamine-induced stereotyped behaviour at 20 mg/kg, ip administered 15 mins post challenge measured every 15 mins for 4 hrs post challenge; type: functional, organism-based; set-up: dose 20 mg/kg
Procedure, shortened: (§1)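 Rats (160–180 g), groups of four or more, given d-amphetamine 10 mg/kg ip, then graded ip doses of test agent or vehicle 15 min later; highest dose 20 mg/kg. Behaviour scored 0 (normal), 1 (excited), 2 (stereotyped) every 15 min for 4 h after amphetamine. MED = lowest dose antagonizing all amphetamine behavioural effects over the 4-h period.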

Rattus norvegicus [2] = assay: Induction of catalepsy in Sprague-Dawley rat at 5 mg/kg, ip measured after 1 to 24 hrs; type: organism-based; set-up: dose 5 mg/kg, route intraperitoneal; conditions: in vivo
Procedure, shortened: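 Rats (160–180 g), six per group, dosed ip at 5 mg/kg. Catalepsy scored at 1, 2, 4, 6 and 24 h by Wirth stages III and IV; highest mean cataleptic score given as percent of maximum attainable score.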

Rattus norvegicus [3] = assay: Inhibition of epinephrine-induced mortality in ip dosed Sprague-Dawley rat compound administered 1 hr prior challenge measured over 24 hrs; type: functional
Procedure, shortened: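 Groups of six or more rats (220–225 g) given graded ip doses; 1 h later epinephrine bitartrate 0.25 mg/kg iv, a dose lethal to untreated rats. Deaths recorded over 24 h. Protective ED50 (dose protecting 50% of rats from lethality) calculated by Litchfield–Wilcoxon method.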

Rattus norvegicus [4] = assay: Behavioral effect in ip dosed Sprague-Dawley rat assessed as reduction in conditioned avoidance response compound administered 30 mins prior testing; type: functional
Procedure, shortened: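 Morpurgo discrimination box: trained rats (250–400 g) must leave start chamber for lighted exit within 10 s or get shock. Two-trial control session before dosing; graded ip doses to groups of six or more; ten trials run 30 min post-injection. Avoidance failures expressed as percent of trials; ED50 = dose giving 50% failure.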

Rattus norvegicus [5] = assay: Behavioral effect in ip dosed Sprague-Dawley rat assessed as inhibition of d-amphetamine-induced stereotyped behaviour compound administered 15 mins post challenge measured every 15 mins for 4 hrs post challenge; type: functional; conditions: read-out: MED; procedure, shortened: as §1

Question: How did the ED50 (Mus musculus) turn out when CC(C)(C)C1CCN2C[C@H]3c4ccccc4CCc4cccc(c43)[C@@H]2C1 (some centres not stated) was run?
Answer: 2.1 mg/kg

Question: What about the Activity (Rattus norvegicus [1]) of the same molecule?
Answer: inactive

Question: What about the Activity (Rattus norvegicus [2]) of the same molecule?
Answer: 93%

Question: What about the ED50 (Rattus norvegicus [3]) of the same molecule?
Answer: 19 mg/kg

Question: And the ED50 (Rattus norvegicus [4])?
Answer: 0.8 mg/kg

Question: And the minimal effective dose (Rattus norvegicus [5])?
Answer: 0.62 mg/kg

Question: Which Activity (Rattus norvegicus [1]) does the source give for c1ccc2c(c1)CCc1cccc3c1[C@H]2CN1CCCC[C@@H]31 here?
Answer: inactive

Question: How did the Activity (Rattus norvegicus [1]) turn out when CC(C)(C)C1CCN2C[C@H]3c4ccccc4CCc4cccc(c43)[C@H]2C1 (relative stereo) was run?
Answer: inactive

Question: For CC(C)(C)[C@@]1(O)CC[C@@H]2c3cccc4c3[C@@H](CN2C1)c1ccccc1CC4 (relative stereo), which Activity (Rattus norvegicus [1]) is on record?
Answer: inactive

Question: With CC(C)(C)[C@]1(O)CC[C@H]2c3cccc4c3[C@@H](CN2C1)c1ccccc1CC4 (relative stereo) as the molecule, how does the Activity (Rattus norvegicus [1]) read?
Answer: inactive

Question: Which Activity (Rattus norvegicus [1]) does the source give for O[C@H]1CCN2C[C@H]3c4ccccc4CCc4cccc(c43)[C@@H]2C1 (relative stereo) here?
Answer: inactive

Question: How did the Activity (Rattus norvegicus [1]) turn out when c1ccc2c(c1)CCc1cccc3c1[C@H]2CN1CCC2(C[C@@H]31)OCCO2 (relative stereo) was run?
Answer: inactive

Question: With CC(C)(C)[C@]1(O)CCN2C[C@H]3c4ccccc4CCc4cccc(c43)[C@@H]2C1 [BUTACLAMOL] as the molecule, how does the ED50 (Mus musculus) read?
Answer: 1.9 mg/kg

Question: And the Activity (Rattus norvegicus [2])?
Answer: 60%

Question: What about the ED50 (Rattus norvegicus [3]) of the same molecule?
Answer: 15 mg/kg

Question: And the ED50 (Rattus norvegicus [4])?
Answer: 0.64 mg/kg

Question: And the minimal effective dose (Rattus norvegicus [5])?
Answer: 0.62 mg/kg
